According to the RNAGym collection of RNA variant scans (doi:10.1101/gad.245936.114):
Fewer inactive variants are shown than the library holds.

B1: tRNA (parent)
chain: CUCUCGGUAGCCAAGUUGGUUUAAGGCGCAAGACUUUAAUUUAUCACUACGAAAUCUUGAGAUCGGGCGUUCGACUCGCCCCCGGGAGAUUUUUUCCUCGAGCAA

Variants of: B1
Assay: nonsense suppression (GFP-seq) (ratio to wild type); higher = more function; SUP4oc tRNA, yeast GFP reporter sort-seq
Procedure, shortened: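 Yeast carrying genome-integrated SUP4oc tRNA variants from a library with ~3% random mutations were grown in raffinose/galactose medium with 80 mg/L adenine. Each strain also carried a galactose-driven GFP ochre reporter and RFP. Cells were sorted into GFP/RFP bins, and each bin was Illumina-sequenced (phred ≥30). Nonsense suppression (GFPSEQ) is the bin median GFP/RFP, weighted by each variant's estimated cell share per bin, relative to wild-type SUP4oc; variants needed ≥100 reads and ≥30 cells.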

Row | Variant | nonsense suppression
1 | G28U A54U | ≤ 0.026
2 | A13U C79A G84U | ≤ 0.026
3 | U4C U8A | 0.0441
4 | G7A A54C G67U | ≤ 0.026
5 | C29A C75U | 0.0265
6 | U16G A54U U63G | 0.278
7 | G59C C68A G88U A89C | ≤ 0.026
8 | C3A U58G U76A | ≤ 0.026
9 | C72G G73A | 0.0319
10 | G15U U70A G85U | ≤ 0.026
11 | U63A G86U | 0.0573
12 | G32U U71C G84A | ≤ 0.026
13 | U20A G61U | 0.217
14 | G18U A33U C82U A89C | ≤ 0.026
15 | G26U G69U C79U | ≤ 0.026
16 | U58C U63C | 0.144
17 | A13C G28A | 1.08
18 | A31U U57A | 0.963
19 | U4A A9U | 0.2
20 | A30G C72G | 0.0409
21 | A13G A54C G69U G86U | ≤ 0.026
22 | A9U A24C G66C C83U G85A | ≤ 0.026
23 | G7C U76C | ≤ 0.026
24 | A9C C75A G88A | ≤ 0.026

Row | Variant | nonsense suppression
25 | U63G U76A | 0.433
26 | U20C C72G | 0.063
27 | A33C C56A G78A | ≤ 0.026
28 | U2C U55A | ≤ 0.026
29 | A9U | 0.802
30 | C12U G19U U57C C77A A89U | ≤ 0.026
31 | A13C A89G | 0.122
32 | G18A U20G | 0.905
33 | G15U C68G | ≤ 0.026
34 | G78A G84A | 0.459
35 | U2C C56G | ≤ 0.026
36 | G7A U20G C34U A62C | ≤ 0.026
37 | C11U G84C A89C | ≤ 0.026
38 | A24C G32U | 0.043
39 | C12U G85C | 0.111
40 | C5A A23C A31G G61A | ≤ 0.026
41 | A24C U76C | 0.88
42 | U21A A54U | 0.737
43 | U55C G88C | 0.0568
44 | C1A A24C A60C U63G C72G C77G | ≤ 0.026
45 | U16A G59A | 0.32
46 | G73A A87U | 0.0409
47 | A14U A23G A62U G84A | ≤ 0.026
48 | U4G G61A | 0.189

Row | Variant | nonsense suppression
49 | G73U C81U | 0.0263
50 | U63G A89G | 0.0674
51 | U21A A31G | 1.16
52 | U57C G85A | 0.757
53 | U8A A13G | ≤ 0.026
54 | A9U A54C | 0.0503
55 | U21C | 0.954
56 | U2C C5A | ≤ 0.026
57 | U8G G18C G59A | ≤ 0.026
58 | G6A A62U | ≤ 0.026
59 | C75U G85A | 1.06
60 | C3U C34U | ≤ 0.026
61 | U2C A9C C75A | 0.038
62 | G25C A89U | ≤ 0.026
63 | G7U C11U C56G | ≤ 0.026
64 | U17G U21G | 0.717
65 | C1G A24U G28A A74C C81A A89G | ≤ 0.026
66 | C11A U71A | ≤ 0.026
67 | C3G C77A | ≤ 0.026
68 | C11G U35C A74U C82A | ≤ 0.026
69 | C1A C81G | ≤ 0.026
70 | G66A G73A | 0.182
71 | A54C U57A | 0.0382
72 | C11U C56G G73C G78A C79G | ≤ 0.026

Row | Variant | nonsense suppression
73 | U4C G26U C34G U35A C82A | ≤ 0.026
74 | G61A A62U | 0.311
75 | G28A A60G | 1.07
76 | C1U A9G | 0.0262
77 | A9G G61A G85A | 0.303
78 | C11U G18U A60G | ≤ 0.026
79 | U21A U76C | 1.18
80 | G61A G78U | 0.0402
81 | C1U C12A | ≤ 0.026
82 | A14U U20C A24G C75G | ≤ 0.026
83 | U21A C75A | 0.947
84 | U22G G78U | 0.112
85 | A13U G61U | 0.447
86 | U76C G78U | 0.0507
87 | U2A C81U | 0.0376
88 | U4C A9G U22G | 0.202
89 | U8A G25A | ≤ 0.026
90 | C12U C82U | 0.32
91 | G10C A54U | ≤ 0.026
92 | C27U U71C C77G | ≤ 0.026
93 | C12A G25C C68G | ≤ 0.026
94 | A9C U22A | 0.709
95 | A31G U35A | 0.0292
96 | G65U G86A | ≤ 0.026

Row | Variant | nonsense suppression
97 | G69U G86C | 0.17
98 | A23C C34U G78U | ≤ 0.026
99 | A9C C11A C75A | ≤ 0.026
100 | U20C A24C | 0.249
101 | U4C U35C G69C | ≤ 0.026
102 | U22G A87G | 0.886
103 | G61A C75A | 0.842
104 | C29A U57A G73A | ≤ 0.026
105 | C3U A30G C34U | ≤ 0.026
106 | U63G U70C C75U | 0.099
107 | A9G C27U | 0.0421
108 | U16G C56A U58G A60C | ≤ 0.026
109 | C5U A62C G65C U70G U71A | ≤ 0.026
110 | C64G U70C G84U | ≤ 0.026
111 | A74G C75A G86C | ≤ 0.026
112 | C27U G61C | 0.0306
113 | A9U U57G C77A G85A | ≤ 0.026
114 | A54U A60C | 0.279
115 | U2A G15A G66C G85U | ≤ 0.026
116 | G7U U21G A23U C79G | ≤ 0.026
117 | U2A U4G | 0.203
118 | C29U G59C | 0.0272
119 | U55C A87C | 0.0719
120 | A31U | 0.177

Row | Variant | nonsense suppression
121 | A9U A24G | 0.0422
122 | C3U A9U A30G A54U G67A | ≤ 0.026
123 | G26U G61A | ≤ 0.026
124 | A9G C82U | 0.531
125 | C3A G18C G86A | ≤ 0.026
126 | A31G U57A | 0.136
127 | C34G C64U | ≤ 0.026
128 | A9G G84A | 0.0699
129 | U4C G25C | 0.723
130 | U20A G78A | 0.0977
131 | U22G G78A | 0.173
132 | A9U C11G C68A | ≤ 0.026
133 | U20G | 0.989
134 | U17G C75U A87G | 0.77
135 | C27U U55C C56A G88U | ≤ 0.026
136 | G28C G73U | 0.0322
137 | U57A U63C | 0.0744
138 | G15C C56A | ≤ 0.026
139 | A30G C79U | 0.207
140 | U22A G61C | 0.203
141 | U17A A60C | 0.19
142 | U8A A30G A33G | ≤ 0.026
143 | C1A C56G A62U C80G C82A | ≤ 0.026
144 | U17A A33G | 0.104

Row | Variant | nonsense suppression
145 | U57A C81G A89G | ≤ 0.026
146 | U21A C29A C79U | ≤ 0.026
147 | A23G A24C | 0.156
148 | U8G A13G G61C C68G C82G | ≤ 0.026
149 | A24C G84A | 0.478
150 | U21G G85A | 1.08
151 | G10C C77G | ≤ 0.026
152 | C5A A9C A24G G85A | ≤ 0.026
153 | A54C G65U | 0.0425
154 | A24C C68U | 0.765
155 | A24C C79U | 0.209
156 | A31G C82U | 0.25
157 | A31G G84A | ≤ 0.026
158 | U20G U21C | 0.761
159 | C3G G85U | 0.0369
160 | A9U G84A | 0.138
161 | U16C U63C | 1.11
162 | U22C G78C | 0.195
163 | U22A A33U A89C | ≤ 0.026
164 | G15A A33G | 0.0395
165 | G10U U21C A74U | ≤ 0.026
166 | G7A G26U C29A | ≤ 0.026
167 | U21C A54C U63G C82U | ≤ 0.026
